{"source": "ChEMBL document CHEMBL1152758", "about": "“Synthesis and cytotoxic activity of new azepino[3',4':4,5]pyrrolo[2,1-a]isoquinolin-12-ones” (Bioorg Med Chem, 2009)", "key": {"[1]": {"assay": "Inhibition of Marthasterias glacialis oocyte CDK1/Cyclin B"}, "[2]": {"test_system": "U-251", "assay": "Cytotoxicity against human U251 cells after 48 hrs by SRB assay", "assay_type": "functional, cell-based", "settings": "U-251, 48 h", "outline": "(§1)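 SRB protein-staining microculture growth assay following the Monks method. Cells were detached with 0.1% (w/v) trypsin-EDTA, counted by hemocytometer and diluted in complete medium to 5 × 10⁴ cells/mL (K-562, MCF-7), 7.5 × 10⁴ cells/mL (U-251, PC-3) or 10 × 10⁴ cells/mL (HCT-15). DMSO stocks were tested at 100, 31, 10, 3.1 and 1. After 48 h, cells were fixed in situ with 50% TCA for 60 min at 4 °C. IC50 is the mean of three experiments.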"}, "[3]": {"test_system": "PC-3", "assay": "Cytotoxicity against human PC3 cells after 48 hrs by SRB assay", "assay_type": "functional, cell-based", "settings": "PC-3, 48 h", "outline": "as §1"}, "[4]": {"test_system": "HCT-15", "assay": "Cytotoxicity against human HCT15 cells after 48 hrs by SRB assay", "assay_type": "functional, cell-based", "settings": "HCT-15, 48 h", "outline": "as §1"}, "[5]": {"biological_target": "Glycogen synthase kinase-3 beta (Homo sapiens, UniProt P49841)", "sequence (P49841 whole entry)": "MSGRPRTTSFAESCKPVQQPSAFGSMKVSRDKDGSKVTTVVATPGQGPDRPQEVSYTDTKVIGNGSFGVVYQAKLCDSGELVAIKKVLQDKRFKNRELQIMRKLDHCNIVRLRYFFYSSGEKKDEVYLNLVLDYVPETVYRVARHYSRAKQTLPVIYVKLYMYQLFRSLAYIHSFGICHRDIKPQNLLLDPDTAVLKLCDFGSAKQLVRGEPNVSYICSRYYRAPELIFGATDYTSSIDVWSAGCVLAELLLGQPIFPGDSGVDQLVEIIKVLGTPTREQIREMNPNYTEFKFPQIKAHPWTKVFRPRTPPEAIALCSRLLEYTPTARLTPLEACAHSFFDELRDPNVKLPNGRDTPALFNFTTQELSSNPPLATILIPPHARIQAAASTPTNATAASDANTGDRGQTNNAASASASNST", "assay": "Inhibition of GSK3-beta expressed in Sf9 cells"}, "[6]": {"test_system": "K562", "assay": "Cytotoxicity against human K562 cells after 48 hrs by SRB assay", "assay_type": "functional, cell-based", "settings": "K562, 48 h", "outline": "as §1"}, "[7]": {"test_system": "MCF7", "assay": "Cytotoxicity against human MCF7 cells after 48 hrs by SRB assay", "assay_type": "functional, cell-based", "settings": "MCF7, 48 h", "outline": "as §1"}, "[8]": {"biological_target": "Cyclin-dependent kinase 5/CDK5 activator 1 (Homo sapiens, UniProt Q00535)", "sequence (Q00535 whole entry)": "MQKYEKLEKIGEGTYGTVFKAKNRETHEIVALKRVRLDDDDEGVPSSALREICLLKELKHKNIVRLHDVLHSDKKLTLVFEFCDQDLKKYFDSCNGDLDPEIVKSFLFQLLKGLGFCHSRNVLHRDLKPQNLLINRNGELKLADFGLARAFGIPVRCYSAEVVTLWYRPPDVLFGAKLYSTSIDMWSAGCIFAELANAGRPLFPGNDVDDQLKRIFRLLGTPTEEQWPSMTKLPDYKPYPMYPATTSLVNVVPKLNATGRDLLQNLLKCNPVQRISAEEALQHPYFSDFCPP", "sequence (Q15078 whole entry, further chain)": "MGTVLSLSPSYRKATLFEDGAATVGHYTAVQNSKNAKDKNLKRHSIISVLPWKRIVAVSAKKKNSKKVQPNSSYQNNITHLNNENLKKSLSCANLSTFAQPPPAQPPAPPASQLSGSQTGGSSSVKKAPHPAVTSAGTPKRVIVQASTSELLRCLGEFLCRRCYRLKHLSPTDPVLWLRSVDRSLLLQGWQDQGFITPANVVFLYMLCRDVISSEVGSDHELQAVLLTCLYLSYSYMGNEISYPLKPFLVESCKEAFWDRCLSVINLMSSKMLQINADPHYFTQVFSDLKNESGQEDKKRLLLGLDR", "assay": "Inhibition of recombinant CDK5/p25 expressed in Escherichia coli"}}}
{"molecule": "CC1(C)CNC(=O)c2cc3n(c2C1)CCc1cc(Br)ccc1-3", "values": [{"measurement": "IC50", "setting": "[1]", "value": "> 10", "unit": "µM"}, {"measurement": "IC50", "setting": "[2]", "value": 18.1, "unit": "µM"}, {"measurement": "IC50", "setting": "[3]", "value": 33.6, "unit": "µM"}, {"measurement": "IC50", "setting": "[4]", "value": 25.6, "unit": "µM"}, {"measurement": "IC50", "setting": "[5]", "value": "> 10", "unit": "µM"}, {"measurement": "IC50", "setting": "[6]", "value": 36.1, "unit": "µM"}, {"measurement": "IC50", "setting": "[7]", "value": 43.1, "unit": "µM"}, {"measurement": "IC50", "setting": "[8]", "value": "> 10", "unit": "µM"}]}
{"molecule": "CC1(C)CC(=O)c2cc3n(c2C1)CCc1cc(F)ccc1-3", "values": [{"measurement": "IC50", "setting": "[2]", "value": "> 100", "unit": "µM"}, {"measurement": "IC50", "setting": "[3]", "value": "> 100", "unit": "µM"}, {"measurement": "IC50", "setting": "[4]", "value": 65.5, "unit": "µM"}, {"measurement": "IC50", "setting": "[6]", "value": 27.2, "unit": "µM"}, {"measurement": "IC50", "setting": "[7]", "value": "> 100", "unit": "µM"}]}
{"molecule": "O=C1Cc2c([nH]c3ccc([N+](=O)[O-])cc23)-c2ccccc2N1", "note": "[ALSTERPAULLONE]", "values": [{"measurement": "IC50", "setting": "[2]", "value": 0.68, "unit": "µM"}, {"measurement": "IC50", "setting": "[3]", "value": 1.12, "unit": "µM"}, {"measurement": "IC50", "setting": "[4]", "value": 0.62, "unit": "µM"}, {"measurement": "IC50", "setting": "[6]", "value": 1.58, "unit": "µM"}, {"measurement": "IC50", "setting": "[7]", "value": 1.24, "unit": "µM"}]}
{"molecule": "CC1(C)CC(=O)c2cc3n(c2C1)CCc1cc([N+](=O)[O-])ccc1-3", "values": [{"measurement": "IC50", "setting": "[2]", "value": "> 100", "unit": "µM"}, {"measurement": "IC50", "setting": "[3]", "value": "> 100", "unit": "µM"}, {"measurement": "IC50", "setting": "[4]", "value": 16.7, "unit": "µM"}, {"measurement": "IC50", "setting": "[6]", "value": 73.7, "unit": "µM"}, {"measurement": "IC50", "setting": "[7]", "value": "> 100", "unit": "µM"}]}
{"molecule": "CC1(C)CC(=O)c2cc3n(c2C1)CCc1ccccc1-3", "values": [{"measurement": "IC50", "setting": "[2]", "value": "> 100", "unit": "µM"}, {"measurement": "IC50", "setting": "[3]", "value": "> 100", "unit": "µM"}, {"measurement": "IC50", "setting": "[4]", "value": "> 100", "unit": "µM"}, {"measurement": "IC50", "setting": "[6]", "value": 36.8, "unit": "µM"}, {"measurement": "IC50", "setting": "[7]", "value": "> 100", "unit": "µM"}]}
{"molecule": "CC1(C)CNC(=O)c2cc3n(c2C1)CCc1cc(Cl)ccc1-3", "values": [{"measurement": "IC50", "setting": "[2]", "value": "> 100", "unit": "µM"}, {"measurement": "IC50", "setting": "[3]", "value": "> 100", "unit": "µM"}, {"measurement": "IC50", "setting": "[4]", "value": 39.6, "unit": "µM"}, {"measurement": "IC50", "setting": "[6]", "value": "> 100", "unit": "µM"}, {"measurement": "IC50", "setting": "[7]", "value": "> 100", "unit": "µM"}]}
{"molecule": "O=C1Cc2c([nH]c3ccc(Br)cc23)-c2ccccc2N1", "note": "[KENPAULLONE]", "values": [{"measurement": "IC50", "setting": "[2]", "value": "> 100", "unit": "µM"}, {"measurement": "IC50", "setting": "[3]", "value": "> 100", "unit": "µM"}, {"measurement": "IC50", "setting": "[4]", "value": 23.9, "unit": "µM"}, {"measurement": "IC50", "setting": "[6]", "value": "> 100", "unit": "µM"}, {"measurement": "IC50", "setting": "[7]", "value": "> 100", "unit": "µM"}]}
{"molecule": "CC1(C)CC(=O)c2cc3n(c2C1)CCc1cc(Br)ccc1-3", "values": [{"measurement": "IC50", "setting": "[2]", "value": 53.3, "unit": "µM"}, {"measurement": "IC50", "setting": "[3]", "value": 50.6, "unit": "µM"}, {"measurement": "IC50", "setting": "[4]", "value": 36, "unit": "µM"}, {"measurement": "IC50", "setting": "[6]", "value": 23.9, "unit": "µM"}, {"measurement": "IC50", "setting": "[7]", "value": 35, "unit": "µM"}]}
{"molecule": "COc1ccc2c(c1)CCn1c-2cc2c1CC(C)(C)CC2=O", "values": [{"measurement": "IC50", "setting": "[2]", "value": "> 100", "unit": "µM"}, {"measurement": "IC50", "setting": "[3]", "value": "> 100", "unit": "µM"}, {"measurement": "IC50", "setting": "[4]", "value": "> 100", "unit": "µM"}, {"measurement": "IC50", "setting": "[6]", "value": 57.5, "unit": "µM"}, {"measurement": "IC50", "setting": "[7]", "value": "> 100", "unit": "µM"}]}
{"molecule": "COc1ccc2c(c1)CCn1c-2cc2c1CC(C)(C)CNC2=O", "values": [{"measurement": "IC50", "setting": "[2]", "value": "> 100", "unit": "µM"}, {"measurement": "IC50", "setting": "[3]", "value": "> 100", "unit": "µM"}, {"measurement": "IC50", "setting": "[4]", "value": "> 100", "unit": "µM"}, {"measurement": "IC50", "setting": "[6]", "value": "> 100", "unit": "µM"}, {"measurement": "IC50", "setting": "[7]", "value": "> 100", "unit": "µM"}]}
{"molecule": "CC1(C)CNC(=O)c2cc3n(c2C1)CCc1cc([N+](=O)[O-])ccc1-3", "values": [{"measurement": "IC50", "setting": "[1]", "value": "> 10", "unit": "µM"}, {"measurement": "IC50", "setting": "[2]", "value": "> 100", "unit": "µM"}, {"measurement": "IC50", "setting": "[3]", "value": 25.8, "unit": "µM"}, {"measurement": "IC50", "setting": "[4]", "value": 29.5, "unit": "µM"}, {"measurement": "IC50", "setting": "[5]", "value": "> 10", "unit": "µM"}, {"measurement": "IC50", "setting": "[6]", "value": "> 100", "unit": "µM"}, {"measurement": "IC50", "setting": "[7]", "value": 43.1, "unit": "µM"}, {"measurement": "IC50", "setting": "[8]", "value": "> 10", "unit": "µM"}]}
{"molecule": "CC1(C)CNC(=O)c2cc(-c3ccc([N+](=O)[O-])cc3)n(-c3ccc(Br)cc3)c2C1", "values": [{"measurement": "IC50", "setting": "[2]", "value": 25.6, "unit": "µM"}, {"measurement": "IC50", "setting": "[3]", "value": 21.1, "unit": "µM"}, {"measurement": "IC50", "setting": "[4]", "value": "> 100", "unit": "µM"}, {"measurement": "IC50", "setting": "[6]", "value": "> 100", "unit": "µM"}, {"measurement": "IC50", "setting": "[7]", "value": "> 100", "unit": "µM"}]}
{"molecule": "CC1(C)CNC(=O)c2cc3n(c2C1)CCc1ccccc1-3", "values": [{"measurement": "IC50", "setting": "[2]", "value": "> 100", "unit": "µM"}, {"measurement": "IC50", "setting": "[3]", "value": "> 100", "unit": "µM"}, {"measurement": "IC50", "setting": "[4]", "value": "> 100", "unit": "µM"}, {"measurement": "IC50", "setting": "[6]", "value": "> 100", "unit": "µM"}, {"measurement": "IC50", "setting": "[7]", "value": "> 100", "unit": "µM"}]}
{"molecule": "CC1(C)CNC(=O)c2cc3n(c2C1)CCc1cc(F)ccc1-3", "values": [{"measurement": "IC50", "setting": "[1]", "value": "> 10", "unit": "µM"}, {"measurement": "IC50", "setting": "[2]", "value": "> 100", "unit": "µM"}, {"measurement": "IC50", "setting": "[3]", "value": "> 100", "unit": "µM"}, {"measurement": "IC50", "setting": "[4]", "value": "> 100", "unit": "µM"}, {"measurement": "IC50", "setting": "[5]", "value": "> 10", "unit": "µM"}, {"measurement": "IC50", "setting": "[6]", "value": 33.7, "unit": "µM"}, {"measurement": "IC50", "setting": "[7]", "value": 54.5, "unit": "µM"}, {"measurement": "IC50", "setting": "[8]", "value": "> 10", "unit": "µM"}]}
{"molecule": "CC1(C)CNC(=O)c2cc(-c3ccc([N+](=O)[O-])cc3)n(-c3ccc(Cl)cc3)c2C1", "values": [{"measurement": "IC50", "setting": "[2]", "value": 28.8, "unit": "µM"}, {"measurement": "IC50", "setting": "[3]", "value": 17.4, "unit": "µM"}, {"measurement": "IC50", "setting": "[4]", "value": 20, "unit": "µM"}, {"measurement": "IC50", "setting": "[6]", "value": 15.1, "unit": "µM"}, {"measurement": "IC50", "setting": "[7]", "value": 51.7, "unit": "µM"}]}
{"molecule": "CC1(C)CC(=O)c2cc3n(c2C1)CCc1cc(Cl)ccc1-3", "values": [{"measurement": "IC50", "setting": "[2]", "value": "> 100", "unit": "µM"}, {"measurement": "IC50", "setting": "[3]", "value": "> 100", "unit": "µM"}, {"measurement": "IC50", "setting": "[4]", "value": 24.8, "unit": "µM"}, {"measurement": "IC50", "setting": "[6]", "value": 10.2, "unit": "µM"}, {"measurement": "IC50", "setting": "[7]", "value": 41.8, "unit": "µM"}]}
